The test system of data set [1] is hepatitis C virus (HCV) replicon in Huh 7 cells. The experiment in a line: Subgenomic HCV replicon system in Huh 7 cells. The data set is classed as cell-based. Particulars: 10 μM. The method, boiled down:
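Huh 7 Clone B cells carrying subgenomic HCV replicon RNA were seeded at 3000 cells/well and given test compound at 10 μM in triplicate immediately after seeding. After 5 days at 37 °C in 5% CO2, total RNA was extracted. Replicon RNA was measured against an rRNA internal control by one-step multiplex real-time RT-PCR. ΔCt was taken versus the no-drug control, where ΔCt 3.3 = 1-log reduction; rRNA ΔCt gave cytotoxicity. 2′-C-Me-C at 10 μM served as the control.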
For orientation: A replicon is a self-replicating genome or part of one, used to study replication in cells.

Another data set deals with HIV. The experiment in a line: Anti-HIV activity in cellular assay. The data set is classed as cell-based. Particulars: Human immunodeficiency virus 1, read-out: Anti-HIV activity EC90.
Data set [2] concerns PBMC, human lymphoblastoid CEM and Vero cells. Briefly: Cytotoxicity testing in PBMC, CEM and Vero cells. The data set is classed as cell-based. To be noted: at 100 μM.
A further data set concerns Hel cells. To be noted: at 100 μM, Hel cell cultures.

Consider 5 compounds from article PMC7111275 (European Journal of Medicinal Chemistry, 2013).

Broadly, the EC90 is the concentration needed for an effect of 90%.

As to `CC(C)(C)C(=O)OCOP(=O)(C/C=C/Cn1ccc(N)nc1=O)OCOC(=O)C(C)(C)C` [Compound 8a, (E)-N^1-(4′-Bis(POM)phosphinyl-2′-butenyl)-cytosine], the “Anti-HCV activity (in words)” value in data set [1] is “pronounced anti-HCV activity”. For the same compound, the EC90 with HIV is above 100 µM. The “Cytotoxicity (in words)” value in data set [2] is “without significant cytotoxicity”.

On to `CC(C)(C)C(=O)OCOP(=O)(C/C=C/Cn1cc(CO)nn1)OCOC(=O)C(C)(C)C` [Compound 31, (E)-1-(4′-Bis(POM)-phosphinylbut-2′-enyl)-4-(hydroxymethyl)-1,2,3-triazole], for which, in the data set on Hel cells, the “Cytotoxicity (in words)” value is reported as “no observed cytotoxicity”.

With `COC(=O)c1nccn(C/C=C/CP(=O)(OCOC(=O)C(C)(C)C)OCOC(=O)C(C)(C)C)c1=O` [Compound 13, (E)-N^1-(4′-Bis(POM)-phosphinylbut-2′-enyl)-3-oxo-pyrazine-2-methylester], the “Anti-HCV activity (in words)” value in data set [1] was “pronounced anti-HCV activity”. Also, the “Cytotoxicity (in words)” value in data set [2] is reported as “without significant cytotoxicity”.

Turning to `CC(C)(C)C(=O)OCOP(=O)(C/C=C/Cn1cc(C(=O)O)nn1)OCOC(=O)C(C)(C)C` [Compound 24, (E)-1-(4′-Bis(POM)-phosphinylbut-2′-enyl)-4-(carboxylic acid)-1,2,3-triazole], the “Anti-HCV activity (in words)” value in data set [1] is given as “pronounced anti-HCV activity”. Moreover, the “Cytotoxicity (in words)” value in data set [2] was “without significant cytotoxicity”.

`CC(C)(C)C(=O)OCOP(=O)(C/C=C/Cn1ccnc(C(N)=O)c1=O)OCOC(=O)C(C)(C)C` [Compound 14, (E)-N^1-(4′-Bis(POM)-phosphinylbut-2′-enyl)-3-oxo-pyrazine-2-carboxamide]: the “Anti-HCV activity (in words)” value in data set [1] is on record as “pronounced anti-HCV activity”. In addition, the “Cytotoxicity (in words)” value in data set [2] is recorded as “without significant cytotoxicity”.
